Measured values of several laboratories.
Each line is one published result; the experiments were not run side by side.
Observed: metabolic stability
Species: mouse
Matrix: liver microsomes

Structure (SMILES)	concentration	pH	microsomal CLint [µL/min/mg]
O=c1c2c([nH]c3c(Oc4ccc(OC(F)(F)F)cc4)cccc13)CCCC2	1 µM	pH 7.4	8.33
Cc1[nH]c(C)c(S(=O)(=O)Nc2ccc(C(F)(F)F)c(Cl)c2)c1C(=O)N(C)C	–	–	179
CONC(=O)c1cccc2c1cc(C)n2-c1nc2c(c(NCc3ccccc3)n1)CCCN2	1 µM	pH 7.4	619
CC(C)(C)OC(=O)N1CCC(Oc2ccc3c(=O)c4c(F)cc(Cl)cc4[nH]c3c2)C1 (stereo not shown)	1 µM	pH 7.4	16.7
CCCCCCCCCCCCCCCC(=O)NCCOC(=O)C[C@@H](CN)CC(C)C	1 µM	pH 7.4	14.6
CCN(CC)CCOc1ccc2c(=O)c3c([nH]c2c1)CCCC3	1 µM	pH 7.4	17.7
CC1(C)NC(=O)N(c2ccc(F)c(CC(F)(F)F)c2)C1=O	–	–	< 7
O=c1c2c([nH]c3cc(OC(F)(F)F)ccc13)CCCC2	1 µM	pH 7.4	139
O=C1NC2(CCS(=O)(=O)CC2)C(=O)N1c1ccc(F)c(C(F)(F)F)c1	–	–	< 7
CC(C)c1cc(C(=O)NCCN)c2cnn(C(C)C)c2n1	–	–	< 9.6
O=c1c2ccc(Oc3ccc(OC(F)(F)F)cc3)cc2[nH]c2cc(Cl)c(F)cc12	1 µM	pH 7.4	1.84
CC1(C)NC(=O)N(c2ccc(F)c(Br)c2)C1=O	–	–	8
O=C(O)Cc1ccccc1Nc1c(Cl)cccc1Cl	–	–	31.2
CCCN(CCC)CCCOc1ccc2c(=O)c3c([nH]c2c1)CCCC3	1 µM	pH 7.4	34.1
CC1(C)NC(=O)N(c2cccc(C(F)(F)F)n2)C1=O	–	–	< 7
CC(C)n1ncc2c(C(=O)NCC3(F)CNC3)cc(C3CC3)nc21	–	–	19.8
Cc1[nH]c(C)c(S(=O)(=O)Nc2ccc(C(F)(F)F)c(Cl)c2Cl)c1C(=O)N1CCC(F)(F)C1	–	–	15.7
CC(C)c1cc(C(=O)NCCN2CCCC2)c2cnn(C(C)C)c2n1	–	–	49.1
CC1(C)NC(=O)N(c2cc(C(F)(F)F)c(F)cc2C#N)C1=O	–	–	< 7
